# ERAP1 HTS inh: blocks human ERAP1 aminopeptidase activity. Q9NZ08. recombinant ERAP1, Leu-AMC fluorescence, 60 min. inhibition, % at 10.7 µM. 340,000 tested, 0.15% active. AID 652197;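 active = mean replicate inhibition of at least 30%, or all replicates individually reaching that 30% level; inactive = mean below 30% and not every replicate reaching it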;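 also: 0% = neutral control wells and 100% = L-leucinethiol positive control wells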
# SIRT5 block: inhibitors of human sirtuin-5 desuccinylase; Q9NXA8; Purified SirT5, succinyl-peptide AMC, trypsin-coupled fluorescence; inhibition, % at 15 µM; 330,000 tested, 1.1% active; in the data active = inhibition above about 15%; inconclusive = no clear call, values can overlap the other calls
# Target sequence (Q9NXA8 whole entry, looked up): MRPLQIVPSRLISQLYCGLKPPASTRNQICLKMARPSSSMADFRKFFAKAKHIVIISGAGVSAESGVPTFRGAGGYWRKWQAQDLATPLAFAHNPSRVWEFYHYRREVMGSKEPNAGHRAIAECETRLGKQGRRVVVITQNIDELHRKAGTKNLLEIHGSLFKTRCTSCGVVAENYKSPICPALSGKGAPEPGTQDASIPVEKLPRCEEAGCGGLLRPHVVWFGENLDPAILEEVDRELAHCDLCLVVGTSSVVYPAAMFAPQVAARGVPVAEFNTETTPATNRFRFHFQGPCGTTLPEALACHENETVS
# rRNA inh HTS: inhibitors of bacterial rRNA selective over humanized ribosomes | E. coli WT GFP vs humanized-ribosome RFP mutants, fluorescence, 24 h; active compounds read low; DMSO median 0, no signal -100 | GFP signal change (wild-type ribosome), % (concentration not given with the values) | 350,000 tested, 1.6% active;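 active = significant combined selectivity score with lowered wild-type GFP, culture density cut under 30%, mutant RFP and density less affected; inactive = any of these conditions unmet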
# S100A4 inh HTS: blocks human S100A4 binding to myosin IIA peptide. S100A4/TAMRA-MyoIIA peptide fluorescence polarization. P26447. inhibition, % at 10.7 µM. 360,000 tested, 0.14% active. AID 652163;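 active = mean inhibition of at least 70% across replicates, with every replicate also reaching that level; inconclusive = mean inhibition reaches 70% but some replicates fall short; inactive = mean inhibition below 70%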
# Target sequence (P26447 whole entry, looked up): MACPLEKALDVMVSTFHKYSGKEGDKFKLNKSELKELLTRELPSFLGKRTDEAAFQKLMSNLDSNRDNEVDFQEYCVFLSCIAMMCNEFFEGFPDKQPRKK
#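 Assay system: human S100A4 monomer with TAMRA-labelled myosin IIA peptide / Buffer or medium: Calcium-containing HEPES buffer, pH 7.2 / Reagent: TAMRA-labelled myosin IIA heavy-chain peptide probe, 5 nM / Compound: one dose per compound / Timing: polarization read 5 min after assay mix addition, stable 5–60 min / Benchmarks: neutral control DMSO, positive control TFP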
# MLL AF4-AF9 inh: blocks AF4 peptide binding to human AF9 | AlphaScreen, biotin-AF4 peptide binding to FLAG-AF9 | inhibition, % at 10 µM | 350,000 tested, 0.47% active | P42568;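 active = every replicate reaching a set inhibition limit, whatever the replicate mean, cut at about 25% in these data; inconclusive = mean inhibition reaches that limit but some replicates miss it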;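 also: 0% = plate neutral control median and 100% = total signal loss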
# E-sel inducer: E-selectin induction on HUVECs; P16581; HUVEC E-selectin immunofluorescence imaging; normalized: neutral wells 0, TNF-alpha wells 100; activation, % at 7.58 µM; 260,000 tested, 0.37% active;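 active = mean E-selectin-positive cell signal at least 10% of the positive control, reached in at least 60% of replicates, without over 20% cell loss; inconclusive = no rule given, readout overlaps actives, possibly toxicity-flagged; inactive = the rest, including those meeting only one limit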
#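 Read-out basis: % PE-positive cells; Test system: HUVEC primary endothelial cells; Technique: immunofluorescence imaging; Dosing: single-point compound dose.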
# HepG2 tox: kills or reduces viability of HepG2 cells. AID 743480. 30 tested, under 10 active. activity change, negative = cytotoxicity, unspecified at 26 µM. ATP luminescence, 72 h. shares compounds with rRNA inh HTS;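 active = compounds whose fitted half-maximal signal-loss concentration is at most twice their highest valid dose; inconclusive = flat curve with 30 to 70% signal loss, or poor fit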
# AID977621: wild-type E. coli growth inhibition versus H69 humanized strain – H69 mutant RFP, wild-type GFP, cherry-pick, dose response; shares compounds with rRNA inh HTS; fluorescence, 24 h; activity change, negative = inhibition at 50 µM; 1,900 tested, under 10 active; AID 977621;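 active = Wild-type ribosome reporter drop at least double the humanized mutant ribosome reporter drop, growth loss under a set limit; inconclusive = no clear call, values can overlap the other calls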;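 also: wild-type GFP and H69 mutant RFP strains grown together 50/50 in each well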
# AID977628: E. coli growth inhibition, wild-type GFP versus h24 humanized RFP strain, dose response, h24 mutant RFP vs wild-type GFP, cherry-pick; 1,900 tested, under 10 active; activity change, negative = inhibition at 50 µM; E. coli WT GFP strain growth, fluorescence, 24 h; AID 977628; shares compounds with rRNA inh HTS;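 active = compound lowering the normal-ribosome reporter at least twice as much as the humanized-ribosome reporter, growth loss under a set limit; inconclusive = no clear call, values can overlap the other calls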;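 also: wild-type GFP and h24 humanized RFP strains co-cultured 1 to 1 per well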
# Numbers without * were called inactive; ? = inconclusive; . = not tested or not shown. Only some compounds are listed: those with a hit (about 3.4% of all), similar ones and a draw of the others.
SMILES,ERAP1 HTS inh,SIRT5 block,rRNA inh HTS,S100A4 inh HTS,MLL AF4-AF9 inh,E-sel inducer,AID977621,AID977628,others
Cc1ccc(C(=O)Nc2ccc(C)c(S(=O)(=O)Nc3ccccc3Cl)c2)s1,-3,1,-32*,25,8,.,-12,?,
NC(=O)c1cccnc1Oc1ccc(Cl)cc1Cl,8,1,-31*,3,2,2,-6.9,-13,
COc1cc(C(=O)NNC(=O)C2CC=CCC2C(=O)O)cc(OC)c1OC (centres undefined),-2,-5,25,-1,0,0,.,.,
O=C(c1cnc(Cc2c[nH]c3ccccc23)c(I)c1)N1CCCCC1,.,-4,-24*,2,5,-1,-17,.,
COc1cccc(NC(=O)N(C)C[C@H]2Oc3cc(C#Cc4ccccc4)ccc3S(=O)(=O)N([C@@H](C)CO)C[C@@H]2C)c1,.,.,0,.,.,-5,.,.,
COCC1CCCCN1C(=O)c1cc(COc2ccc3ncccc3c2)on1 (centres undefined),2,-3,-1,-4,1,.,.,.,
Cn1c(N)c(Sc2ccccc2[N+](=O)[O-])c(=O)n(C)c1=O,-6,-4,8,9,-4,0,.,.,
O=C(O)c1ccc2c(c1)N(Cc1ccccc1)C(=O)c1ccccc1S2,.,0,-24*,-5,2,5,-9.8,.,
C[C@H](CO)N1C[C@H](C)[C@@H](CN(C)C(=O)NC2CCCCC2)Oc2ccc(NC(=O)CCCCCC(=O)Nc3ccccc3N)cc2C1=O,.,.,0,.,0,0,.,.,
CCOC(=O)C1NN=C(C(=O)c2ccccc2)C1c1ccccc1 (centres undefined),-2,-3,-15,1,7,.,.,.,
C[C@H](CO)N1C[C@H](C)[C@@H](CN(C)S(=O)(=O)c2cccs2)Oc2c(NC(=O)Cn3cnnn3)cccc2C1=O,.,.,-5,.,.,.,.,.,
Cc1ccc(NC(=O)C2CCN(S(=O)(=O)c3ccc4c(c3)NC(=O)CO4)CC2)cc1,1,-10,-18*,0,2,.,.,-17,
COc1ccccc1Cn1c(C)nc2ccccc21,-3,-1,-12,2,2,1,.,.,
Cc1cc2ccccc2n1CCNC(=O)Cc1ccccc1,-3,-4,5,41,1,3,.,.,
CCOC(=O)C1=C(C)NC(C)=C(C(=O)OCC)C1c1cccc([N+](=O)[O-])c1,-2,0,-13,-6,0,0,.,.,
CN1c2ccc(Cl)cc2C(=O)NC1C1CC=CCC1 (centres undefined),-22,-6,-23*,-4,-4,4,-2.7,.,
COC(=O)C[C@H]1C[C@@H]2c3cc(NC(=O)Nc4ccc(C(F)(F)F)cc4)ccc3O[C@@H]2[C@H](CO)O1,.,1,-25*,9,-5,0,.,?,
CN1CCN(C(=O)C[C@H]2CC[C@H]3[C@@H](COC[C@@H](O)CN3C(=O)Nc3ccc(Cl)cc3)O2)CC1,1,-5,-19*,9,-4,0,.,?,
COc1ccc(CNC(=O)CSCc2c(F)cccc2Cl)cc1,.,-2,-27*,3,-30,6,-2.6,.,
O=C(c1ccc2c(c1)OCO2)C1CCCN(Cc2cn[nH]c2-c2ccccc2)C1 (centres undefined),-1,6,-1,8,3,.,.,.,
CCC(OC(=O)c1nsc(Cl)c1Cl)C(=O)NCc1ccco1 (centres undefined),.,.,.,.,.,-1,.,.,
CN(C)c1ccc(N=Nc2ccc(C(=O)O)cc2)cc1,-1,5,9,-5,1,0,.,.,
CCNC(=O)[C@@H]1[C@@H](CO)[C@@H]2Cn3c(ccc(-c4cccc(F)c4)c3=O)[C@H]1N2C(C)=O,0,-16,6,15,-5,0,.,.,
C[C@H]1CN([C@@H](C)CO)C(=O)Cc2cc(NS(=O)(=O)c3ccc(Cl)cc3)ccc2O[C@H]1CN(C)Cc1ccc(Oc2ccccc2)cc1,-3,11,2,-25,1,0,.,.,
Cc1cc(C)nc(SCCC(=O)Nc2ccccc2Cl)n1,0,-2,-18*,36,-2,.,.,-15,
SMILES,ERAP1 HTS inh,SIRT5 block,rRNA inh HTS,S100A4 inh HTS,MLL AF4-AF9 inh,E-sel inducer,AID977621,AID977628,others
COc1ccc(CNCCC(c2ccc(OC(C)C)cc2)c2ccccc2OC)cc1 (centres undefined),-1,-3,-56,-9,13,0,.,.,
COc1ccc(Cc2nnc(Nc3ccc(C)cc3)o2)cc1OC,3,-3,-19*,-4,5,0,.,-14,
CCCNC(=O)N1CC2(CCN(Cc3cccc(OC)c3)CC2)c2c([nH]c3cc(OC)ccc23)[C@H]1CO,.,.,1,.,9,0,.,.,
COc1ccc(S(=O)(=O)Nc2ccc3c(c2)C(=O)N([C@H](C)CO)C[C@H](C)[C@H](CN(C)S(=O)(=O)c2ccc(OC)cc2)OCCCC[C@H](C)O3)cc1,.,.,1,.,.,0,.,.,
C[C@@H]1CN([C@@H](C)CO)S(=O)(=O)c2ccc(-c3cncnc3)cc2O[C@@H]1CN(C)C(=O)c1cccc(F)c1,.,.,-3,3,.,0,.,.,
C[C@H](CO)N1C[C@H](C)[C@H](CN(C)C)OCCCC[C@H](C)Oc2ccc(NC(=O)Nc3cccc4ccccc34)cc2C1=O,0,0,-2,3,0,1,0.89,?,
O=C(c1ccccc1)C1Oc2ccccc2C2CC(c3cccs3)=NN12 (centres undefined),2,-3,-21*,-5,11,7,-0.12,-5.9,
C[C@H]1CN([C@@H](C)CO)C(=O)c2cccc(NC(=O)c3cnccn3)c2O[C@H]1CN(C)C(=O)Nc1ccc2c(c1)OCO2,0,-2,-3,-5,0,0,.,.,
C[C@@H]1CN([C@@H](C)CO)C(=O)c2cccc(NC(=O)C3CCCCC3)c2O[C@@H]1CN(C)CC1CC1,0,13,2,-8,-2,0,.,.,
Cc1ccc(S(=O)(=O)Nc2ccc3c(c2)CC(=O)N([C@@H](C)CO)C[C@@H](C)[C@@H](CN(C)S(=O)(=O)c2ccc(F)cc2)O3)cc1,.,.,-2,.,.,1,.,.,
